Test results published in ChEMBL document CHEMBL1129932, “Novel naphthalene derivatives as inhibitors of human immunoglobulin E antibody production” (J Med Chem, 1997).

Legend:
[1] = Inhibitory activity against IgE antibody production in PMBC cells; assay type: functional, cell-based; settings: Homo sapiens
In short: (§1)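 Human PBMC from healthy donors (final 2×10^6 cells/mL) were cultured in triplicate in RPMI 1640 with 10% FCS, 2 mM glutamine and penicillin/streptomycin. On day 0 they received IL-4 0.1 μg/mL, IL-10 0.2 μg/mL and α-CD40 2 μg/mL, with or without compound. After 14 days, IgE in the medium was measured by ELISA. Suppression (%) = (without − with compound)/without × 100, and IC50 was given for active compounds.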

[2] = In vitro inhibition of IgE antibody production in human PBMC cultured with alpha-CD40, IL-4 and IL-10 at 3 uM concentration; assay type: functional; in short: as §1
[3] = In vitro inhibition of IgG antibody production in human PBMC cultured with alpha-CD40, IL-4 and IL-10 at 3 uM concentration […]; assay type: functional
[4] = Tested for human PBMC cell viability, cultured with alpha-CD40, IL-4 and IL-10 at 3 uM (a negative number means enhancement of cell viability); assay type: functional
In short: (§2)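 Viability was read in the same 14-day PBMC cultures (2×10^6 cells/mL, triplicate) with IL-4 0.1 μg/mL, IL-10 0.2 μg/mL and α-CD40 2 μg/mL. After the medium was removed, alamar blue was added for 2 h and fluorescence was read (excitation 530 nm, emission 590 nm). Suppression (%) = (without − with compound)/without × 100.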

[5] = Inhibitory activity against IgG antibody production in PBMC; assay type: functional; settings: Homo sapiens
In short: (§3)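 Human PBMC from healthy donors (final 2×10^6 cells/mL, triplicate) were cultured in RPMI 1640 with 10% FCS, glutamine and antibiotics. IL-4 (0.1 μg/mL), IL-10 (0.2 μg/mL) and α-CD40 (2 μg/mL) were added on day 0, with or without compound. After 14 days, IgG in the medium was measured by ELISA. Suppression (%) = (level without − level with compound)/level without × 100.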

[6] = In vitro inhibition of IgE antibody production in human PBMC cultured with alpha-CD40, IL-4 and IL-10 at 3 uM concentration (negative means enhancement of antibody biosynthesis); assay type: functional; in short: as §1
[7] = Compound was tested for inhibition of IgE production on human PBMC culture after treating with IL-4, alpha-CD40, IL-10; assay type: functional; in short: as §1
Homo sapiens = species: Homo sapiens; test: Compound was tested for inhibition of PGE-2 production by human lung fibroblast WI-38 stimulated with interleukin-1-alpha (IL-1alpha) and [Ca2+] ionophore A-23187; assay type: functional
In short: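 WI-38 human lung fibroblasts (2×10^5 cells/mL) were grown to confluence over 4 days, then serum-starved overnight in medium with 0.5% BSA. Medium was replaced with 0.5% BSA medium containing IL-1α 10 ng/mL, with or without compound, and incubated overnight at 37 °C. Released PGE2 was measured by ELISA kit.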

RBL-1 [8] = test: Compound was tested for inhibition of LTB4 production by rat basophilic leukemia cells(RBL-1) stimulated with A-23187; assay type: functional, cell-based
In short: (§4)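 RBL-1 cells were maintained in DMEM with 10% FCS. Cells were preincubated with or without compound for 10 min at 37 °C, then stimulated with A23187 at a final 2 μM for 5 min. The reaction was stopped, and LTB4 in the centrifuged supernatant was measured by ELISA kit.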

[9] = In vitro inhibition of IgE antibody production in human PBMC cultured with alpha-CD40, IL-4 and IL-10 at 3 uM concentration […]; assay type: functional
[10] = Tested for human PBMC cell viability, cultured with alpha-CD40, IL-4 and IL-10 at 3 uM; assay type: functional; in short: as §2
[11] = Compound was tested for inhibition of IgE production on human PBMC culture after treating with IL-4, HC; assay type: functional
In short: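 PBMC at a final 2×10^6 cells/mL were cultured in triplicate in RPMI 1640 with 10% FCS, 2 mM glutamine and penicillin/streptomycin. IL-4 (0.1 μg/mL) and HC (1 μM) were added on day 0, with or without compound. After 14 days, IgE in the medium was measured by ELISA. Suppression (%) = (level without compound − level with compound)/level without compound × 100.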

RBL-1 [12] = test: Compound was tested for inhibition of LTB4 production by rat basophilic leukemia cells (RBL-1) stimulated with A-23187; assay type: functional, cell-based; in short: as §4
[13] = In vitro inhibition of IgG antibody production in human PBMC cultured with alpha-CD40, IL-4 and IL-10 at 3 uM concentration; assay type: functional; in short: as §3
[14] = Inhibitory activity against IgE antibody production in PBMC; assay type: functional; settings: Homo sapiens; in short: as §1
B-cell line = test: Compound was tested for inhibition of IgE production on mouse B cells after treating with IL-4, LPS; assay type: functional, cell-based
In short: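 B cells came from DBA/2 splenocytes depleted with anti-mouse T cell serum plus rabbit complement, then fractionated by gradient centrifugation. They were cultured in RPMI 1640 with 10% FCS and LPS at a final 2 μg/mL. After 1 day, mouse IL-4 was added at a final 50 ng/mL. Culture continued for 6 days, and IgE in the media was measured by ELISA.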

| Structure (SMILES) | Suppression [2] | Suppression [3] | Cell viability [4] | Suppression [13] | also measured |
| --- | --- | --- | --- | --- | --- |
| O=C(Nc1ccccc1C(=O)O)c1ccc(Oc2ccccc2)cc1 | 46% | -1.8% | -1.4 |  | IC50 [1]: 3280 nM; IC50 [5]: > 10000 nM |
| CC(C)(C(=O)Nc1ccccc1C(=O)O)c1ccc(Oc2ccc3ccccc3c2)cc1 |  | -5.4% | -11.3 |  | Suppression [6]: -30.4% |
| O=C(Nc1ccccc1C(=O)O)c1ccc(Oc2ccc3ccccc3c2)cc1 | 64.8% | -16.9% | -7.4 |  | IC50 [7]: 1300 nM; IC50 (Homo sapiens): 10000 nM; IC50 (RBL-1 [8]): 400 nM; IC50 [5]: 38000 nM |
| O=C(Nc1ccccc1-c1nn[nH]n1)c1ccc(Oc2ccc3ccccc3c2)cc1 |  | -18.7% | -13.6 |  | Suppression [9]: -74.5% |
| O=C(Cc1ccc(Oc2ccc3ccccc3c2)cc1)Nc1ccccc1C(=O)O | 86.6% |  |  | 31.2% | Cell viability [10]: 11.4; IC50 [7]: 600 nM; IC50 (Homo sapiens): 10000 nM; IC50 [11]: 1900 nM; IC50 (RBL-1 [12]): 700 nM; IC50 [5]: 4300 nM |
| O=C(Nc1ccccc1C(=O)O)c1ccc(COc2ccc3ccccc3c2)cc1 |  | -16.1% |  |  | Suppression [6]: -6.1%; IC50 [7]: > 3000 nM; IC50 (Homo sapiens): < 1000 nM |
| O=C(Nc1ccccc1C(=O)O)c1cccc(Oc2ccc3ccccc3c2)c1 |  | -16% | -23.6 |  | Suppression [9]: -26.2% |
| O=C(O)c1cccc(NC(=O)c2ccc(Oc3ccc4ccccc4c3)cc2)c1 |  |  | -14.5 | 2.5% | Suppression [9]: -29.6% |
| O=C(CCc1ccc(Oc2ccc3ccccc3c2)cc1)Nc1ccccc1C(=O)O | 8.5% | -41.2% | -2.9 |  |  |
| Nc1ccccc1NC(=O)c1ccc(Oc2ccc3ccccc3c2)cc1 | 31.6% |  |  | 3.3% | Cell viability [10]: -9.3 |
| NC(=O)c1ccccc1NC(=O)c1ccc(Oc2ccc3ccccc3c2)cc1 | 8.6% |  |  | 10.8% | Cell viability [10]: 7.3 |
| O=C(O)c1ccccc1C(=O)Nc1ccc(Oc2ccc3ccccc3c2)cc1 |  | -23.1% |  |  | Suppression [9]: -11.8%; Cell viability [10]: 1.5 |
| O=C(Nc1ccccc1C(=O)O)c1ccc(Cc2ccc3ccccc3c2)cc1 | 9.5% | -21.1% | -1.1 |  |  |
| O=C(O)c1ccc(Oc2ccc3ccccc3c2)cc1 |  | -4.8% |  |  | Suppression [9]: -4.6% |
| O=C(Nc1ccccc1C(=O)O)c1ccc(Sc2ccc3ccccc3c2)cc1 | 25.8% | -2.8% |  |  |  |
| O=C(Nc1ccccc1C(=O)O)c1ccc(C(=O)c2ccc3ccccc3c2)cc1 | 10.3% |  |  | 5.4% |  |
| O=C(CCCC1CC1/C=C/c1ccc2ccccc2c1)Nc1ccccc1C(=O)O (centres undefined) | 63% | -0.5% | -2.6% |  | IC50 [14]: 1880 nM; IC50 [5]: > 10000 nM |
| CN(C(=O)c1ccc(Oc2ccc3ccccc3c2)cc1)c1ccccc1C(=O)O |  |  | -5.1 | 10.1% | Suppression [9]: -27.7% |
| O=C(Nc1ccccc1C(=O)O)c1ccc(Oc2ccc3ccccc3c2)c([N+](=O)[O-])c1 | 93% |  |  | 36.9% | Cell viability [10]: 19.1 |
| CC(C(=O)Nc1ccccc1C(=O)O)c1ccc(Oc2ccc3ccccc3c2)cc1 (centres undefined) | 8.7% | -15.9% | -2.1 |  |  |
| O=C(Nc1ccccc1C(=O)O)c1ccc(Oc2ccc3cc(O)ccc3c2)cc1 | 76.6% | -8.7% |  |  | IC50 [14]: 1200 nM; Cell viability [10]: 5.2; IC50 [5]: > 10000 nM |
| O=C(Nc1ccccc1C(=O)O)c1ccc(Oc2cccc3ccccc23)cc1 | 96.9% |  | -6.5 | 64.7% | IC50 [14]: 1570 nM; IC50 [5]: 2320 nM |
| O=C(O)c1ccccc1NCc1ccc(Oc2ccc3ccccc3c2)cc1 | 21.9% | -4.5% | -1.7 |  |  |
| O=C(Cc1ccc(Oc2ccc3cc(OCc4ccccc4)ccc3c2)cc1)Nc1ccccc1C(=O)O | 95.1% |  |  | 91.7% | Cell viability [10]: 58.2; IC50 (B-cell line): 12 nM; IC50 [7]: 8.3 nM; IC50 (RBL-1 [12]): 1200 nM; IC50 [5]: 42 nM |
| O=C(O)c1ccc(NC(=O)c2ccc(Oc3ccc4ccccc4c3)cc2)cc1 |  |  | -16.1 | 24.4% | Suppression [9]: 6.4% |
